# Test results published in ChEMBL document CHEMBL3351764, “Design, synthesis and biological activity of flavonoid derivatives as selective agonists for neuromedin U 2 receptor” (Bioorg Med Chem, 2014).
# Calls of active or inactive are those of the source. No cut-off for these calls is given here.
# Columns and labels:
# [1] = target: Neuromedin-U receptor 2 (Homo sapiens, UniProt Q9GZQ4); assay: Agonist activity at human NMU2R transfected in HEK293 cells after 7 hrs by luciferase reporter gene assay; format: cell-based; conditions: hek293
# Sequence of Neuromedin-U receptor 2 (Q9GZQ4 whole entry): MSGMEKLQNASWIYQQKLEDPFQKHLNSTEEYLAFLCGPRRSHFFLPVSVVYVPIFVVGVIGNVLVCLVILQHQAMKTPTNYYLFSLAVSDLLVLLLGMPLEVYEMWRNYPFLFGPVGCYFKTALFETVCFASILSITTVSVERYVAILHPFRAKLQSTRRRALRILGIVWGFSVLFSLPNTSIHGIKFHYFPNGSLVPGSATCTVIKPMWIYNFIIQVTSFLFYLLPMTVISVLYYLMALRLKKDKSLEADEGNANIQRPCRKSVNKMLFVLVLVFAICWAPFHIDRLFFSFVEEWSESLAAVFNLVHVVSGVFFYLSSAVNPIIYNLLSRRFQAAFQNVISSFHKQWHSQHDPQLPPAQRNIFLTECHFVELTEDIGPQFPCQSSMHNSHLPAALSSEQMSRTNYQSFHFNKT
# Procedure, shortened: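 HEK-293 cells were stably co-transfected with a reporter gene construct and human NMU2R cDNA in pcDNA3.1(+), maintained under G418 selection at 37 °C in 5% CO2, then seeded and incubated overnight. Compounds were added at various concentrations for 7 h at 37 °C, followed by Bright-Glo luciferase read-out. Forskolin and NMU served as positive controls. EC50 was fitted by four-parameter logistic regression; means ± SEM of three independent experiments.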
# [2] = target: Melanocortin receptor 3 (Homo sapiens) (UniProt P41968); assay: Agonist activity at human MC3 receptor at 100 uM to 5 mM
# Sequence of Melanocortin receptor 3 (Homo sapiens) (P41968 whole entry): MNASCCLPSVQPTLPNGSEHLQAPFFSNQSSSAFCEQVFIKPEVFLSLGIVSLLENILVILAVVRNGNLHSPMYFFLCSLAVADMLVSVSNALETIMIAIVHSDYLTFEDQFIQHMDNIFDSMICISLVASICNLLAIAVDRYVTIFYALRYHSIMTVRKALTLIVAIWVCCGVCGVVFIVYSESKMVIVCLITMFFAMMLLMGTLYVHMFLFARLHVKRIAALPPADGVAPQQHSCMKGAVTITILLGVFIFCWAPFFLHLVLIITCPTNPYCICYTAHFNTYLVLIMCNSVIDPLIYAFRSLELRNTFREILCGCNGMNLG
# [3] = target: Melanocyte-stimulating hormone receptor (Mus musculus) (UniProt Q01727); assay: Agonist activity at mouse MC1 receptor at 100 uM to 5 mM
# Sequence of Melanocyte-stimulating hormone receptor (Mus musculus) (Q01727 whole entry, looked up): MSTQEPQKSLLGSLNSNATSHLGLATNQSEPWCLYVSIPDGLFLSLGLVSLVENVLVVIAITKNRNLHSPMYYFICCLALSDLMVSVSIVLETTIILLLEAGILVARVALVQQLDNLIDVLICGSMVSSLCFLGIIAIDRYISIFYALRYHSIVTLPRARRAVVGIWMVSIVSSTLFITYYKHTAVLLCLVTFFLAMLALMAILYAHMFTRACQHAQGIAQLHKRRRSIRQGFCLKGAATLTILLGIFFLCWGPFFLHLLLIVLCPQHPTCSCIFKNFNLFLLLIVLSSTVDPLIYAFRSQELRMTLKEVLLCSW
# [4] = target: Melanocortin receptor 3 (Mus musculus) (UniProt P33033); assay: Agonist activity at mouse MC3 receptor at 100 uM to 5 mM
# Sequence of Melanocortin receptor 3 (Mus musculus) (P33033 whole entry): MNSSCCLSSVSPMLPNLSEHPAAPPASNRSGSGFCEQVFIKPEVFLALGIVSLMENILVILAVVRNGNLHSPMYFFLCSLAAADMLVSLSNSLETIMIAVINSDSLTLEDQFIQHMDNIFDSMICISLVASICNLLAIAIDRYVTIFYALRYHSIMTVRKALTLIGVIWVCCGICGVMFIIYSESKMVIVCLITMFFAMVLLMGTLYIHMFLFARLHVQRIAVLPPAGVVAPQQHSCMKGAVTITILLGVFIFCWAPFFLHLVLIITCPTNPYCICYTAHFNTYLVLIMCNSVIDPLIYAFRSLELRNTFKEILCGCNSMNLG
# [5] = target: T1, Neuromedin-U receptor 1 (Homo sapiens) (UniProt Q9HB89); assay: Agonist activity at human NMU1 receptor at 100 uM to 5 mM
# T1 sequence (whole entry): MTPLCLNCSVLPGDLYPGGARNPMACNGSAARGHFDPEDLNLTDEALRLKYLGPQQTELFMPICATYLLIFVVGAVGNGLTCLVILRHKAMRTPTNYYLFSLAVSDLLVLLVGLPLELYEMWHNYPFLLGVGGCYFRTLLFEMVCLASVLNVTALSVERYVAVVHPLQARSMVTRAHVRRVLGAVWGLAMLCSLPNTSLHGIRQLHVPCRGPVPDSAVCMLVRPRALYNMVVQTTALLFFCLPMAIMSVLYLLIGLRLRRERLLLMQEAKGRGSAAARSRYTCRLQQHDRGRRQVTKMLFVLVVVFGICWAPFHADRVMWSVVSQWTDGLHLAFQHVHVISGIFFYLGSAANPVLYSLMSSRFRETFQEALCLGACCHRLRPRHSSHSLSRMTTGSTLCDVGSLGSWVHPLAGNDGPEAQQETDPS
# [6] = target: T2, 5-hydroxytryptamine receptor 2C (Homo sapiens) (UniProt P28335); assay: Agonist activity at human 5HT2C receptor at 100 uM to 5 mM
# T2 sequence (whole entry): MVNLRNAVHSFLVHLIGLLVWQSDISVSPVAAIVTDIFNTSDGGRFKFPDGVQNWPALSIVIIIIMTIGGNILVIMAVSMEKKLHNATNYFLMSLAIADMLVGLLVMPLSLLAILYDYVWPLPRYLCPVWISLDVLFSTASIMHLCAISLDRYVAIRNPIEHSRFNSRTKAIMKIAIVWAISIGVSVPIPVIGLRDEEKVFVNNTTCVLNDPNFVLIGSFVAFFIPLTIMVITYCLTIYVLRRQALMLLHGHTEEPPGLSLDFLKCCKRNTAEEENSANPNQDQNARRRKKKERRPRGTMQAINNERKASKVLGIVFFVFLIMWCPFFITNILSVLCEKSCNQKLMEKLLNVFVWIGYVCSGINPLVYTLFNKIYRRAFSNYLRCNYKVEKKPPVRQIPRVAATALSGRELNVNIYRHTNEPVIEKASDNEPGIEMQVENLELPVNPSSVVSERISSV
# [7] = target: T3, Orexin receptor type 2 (Homo sapiens) (UniProt O43614); assay: Agonist activity at human orexin 2 receptor at 100 uM to 5 mM
# T3 sequence (whole entry): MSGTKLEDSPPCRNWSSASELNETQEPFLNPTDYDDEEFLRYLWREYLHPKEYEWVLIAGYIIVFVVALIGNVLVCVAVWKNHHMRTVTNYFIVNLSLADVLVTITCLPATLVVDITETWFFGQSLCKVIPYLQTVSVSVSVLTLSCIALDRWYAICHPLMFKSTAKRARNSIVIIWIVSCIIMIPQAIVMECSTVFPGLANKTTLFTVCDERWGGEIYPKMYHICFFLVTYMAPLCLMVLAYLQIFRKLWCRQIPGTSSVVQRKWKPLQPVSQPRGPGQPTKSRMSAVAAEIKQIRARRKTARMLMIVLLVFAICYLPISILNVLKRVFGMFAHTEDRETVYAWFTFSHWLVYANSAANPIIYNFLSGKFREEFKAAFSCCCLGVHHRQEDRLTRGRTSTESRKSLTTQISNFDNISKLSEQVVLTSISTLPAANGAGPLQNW
# [8] = target: Melanin-concentrating hormone receptor 1 (Homo sapiens) (UniProt Q99705); assay: Agonist activity at human MCH1 receptor at 100 uM to 5 mM
# Sequence of Melanin-concentrating hormone receptor 1 (Homo sapiens) (Q99705 whole entry): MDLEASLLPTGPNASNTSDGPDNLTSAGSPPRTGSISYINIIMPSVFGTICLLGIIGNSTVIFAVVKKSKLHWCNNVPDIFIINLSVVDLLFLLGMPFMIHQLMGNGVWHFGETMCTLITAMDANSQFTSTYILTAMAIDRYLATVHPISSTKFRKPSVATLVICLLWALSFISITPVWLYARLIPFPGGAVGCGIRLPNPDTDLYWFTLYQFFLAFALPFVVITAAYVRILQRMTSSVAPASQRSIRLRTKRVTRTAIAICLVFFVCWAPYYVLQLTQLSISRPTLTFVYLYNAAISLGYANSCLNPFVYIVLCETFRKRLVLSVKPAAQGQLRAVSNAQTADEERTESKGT
# [9] = target: T4, Adenosine receptor A1 (Homo sapiens) (UniProt P30542); assay: Agonist activity at human A1 receptor at 100 uM to 5 mM
# T4 sequence (whole entry): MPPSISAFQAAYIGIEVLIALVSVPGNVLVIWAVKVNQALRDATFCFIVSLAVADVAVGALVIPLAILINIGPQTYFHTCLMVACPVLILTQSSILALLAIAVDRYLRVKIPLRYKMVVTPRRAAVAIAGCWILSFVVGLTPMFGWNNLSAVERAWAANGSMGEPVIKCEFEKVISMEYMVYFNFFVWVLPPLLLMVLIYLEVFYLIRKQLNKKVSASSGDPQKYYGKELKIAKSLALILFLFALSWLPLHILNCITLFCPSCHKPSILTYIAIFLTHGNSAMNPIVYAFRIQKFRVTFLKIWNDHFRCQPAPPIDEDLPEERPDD
# [10] = target: T5, Parathyroid hormone/parathyroid hormone-related peptide receptor (Homo sapiens) (UniProt Q03431); assay: Agonist activity at human PTH receptor at 100 uM to 5 mM
# T5 sequence (whole entry): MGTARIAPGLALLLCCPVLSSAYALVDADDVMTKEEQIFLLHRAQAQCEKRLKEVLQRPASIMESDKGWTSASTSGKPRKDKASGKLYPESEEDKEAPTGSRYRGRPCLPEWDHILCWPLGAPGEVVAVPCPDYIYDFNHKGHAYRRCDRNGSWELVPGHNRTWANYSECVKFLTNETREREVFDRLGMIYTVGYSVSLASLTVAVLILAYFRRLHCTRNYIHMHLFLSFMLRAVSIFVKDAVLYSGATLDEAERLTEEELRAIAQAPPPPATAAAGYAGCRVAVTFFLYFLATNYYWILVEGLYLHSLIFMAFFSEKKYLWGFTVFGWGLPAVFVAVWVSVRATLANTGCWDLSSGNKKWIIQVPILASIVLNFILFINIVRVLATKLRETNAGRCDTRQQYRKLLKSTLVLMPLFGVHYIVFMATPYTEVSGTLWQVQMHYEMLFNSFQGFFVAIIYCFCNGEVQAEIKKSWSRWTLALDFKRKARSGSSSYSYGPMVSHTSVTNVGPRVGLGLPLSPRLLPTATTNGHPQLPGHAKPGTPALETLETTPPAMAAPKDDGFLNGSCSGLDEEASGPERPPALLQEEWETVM
Compound,EC50 [1],Activity [2],Activity [3],Activity [4],Activity [5],Activity [6],Activity [7],Activity [8],Activity [9],Activity [10]
O=c1c(O)c(-c2ccc(Cl)cc2Cl)oc2ccccc12,Not Active,inactive,inactive,inactive,inactive,inactive,inactive,inactive,inactive,inactive
COc1cccc(-c2oc3ccccc3c(=O)c2O)c1,Not Active,inactive,inactive,inactive,inactive,inactive,inactive,inactive,inactive,inactive
O=c1c(O)c(-c2cccc(Br)c2)oc2ccccc12,Not Active,inactive,inactive,inactive,inactive,inactive,inactive,inactive,inactive,inactive
CCOC(=O)COc1c(-c2cc(Br)ccc2F)oc2ccccc2c1=O,Not Active,inactive,inactive,inactive,inactive,inactive,inactive,inactive,inactive,inactive
O=c1cc(-c2ccccc2F)oc2ccccc12,Not Active,inactive,inactive,inactive,inactive,inactive,inactive,inactive,inactive,inactive
CCN(CC)c1ccc(-c2oc3ccccc3c(=O)c2O)cc1,Not Active,inactive,inactive,inactive,inactive,inactive,inactive,inactive,inactive,inactive
O=c1c(O)c(-c2ccc(O)c(O)c2)oc2ccccc12,Not Active,inactive,inactive,inactive,inactive,inactive,inactive,inactive,inactive,inactive
